According to ChEMBL document CHEMBL4715796, “Discovery of Chromane Containing Hepatitis C Virus (HCV) NS5A Inhibitors with Improved Potency against Resistance-Associated Variants” (J Med Chem, 2016):

Columns and labels:
[1] = Oral bioavailability in male Wistar Han rat at 10 mg/kg post overnight fasting measured upto 24 hrs by LC-MS/MS analysis; format: ADME, organism-based; settings: in vivo
How it was run: (§1)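 Overnight-fasted male Wistar Han rats or Beagle dogs, two animals per group, 24 h study. IV in 60% PEG200 (rat 2 mg/kg, dog 1 mg/kg). PO in 10% Tween (rat 10 mg/kg, dog 5 mg/kg). Blood sampled up to 24 h, plasma separated by centrifugation, and drug measured by LC/MS. MRT reported for the IV route.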

[2] = Drug concentration in male Wistar Han rat at 10 mg/kg, po measured after 24 hrs by LC/MS analysis; format: ADME, organism-based; settings: in vivo, read-out: Drug uptake; how it was run: as §1
[3] = Half-life in male Wistar Han rats at 2 mg/kg, iv administered post overnight fasting measured upto 24 hrs by LC-MS/MS analysis; format: ADME, organism-based; settings: rat, in vivo; how it was run: as §1
[4] = AUC in male Wistar Han rats at 10 mg/kg, po administered post overnight fasting measured upto 24 hrs by LC-MS/MS analysis; format: ADME, organism-based; parameters: route oral, dose 10 mg/kg, time <=24; settings: rat, in vivo; how it was run: as §1
[5] = Cmax in male Wistar Han rats at 10 mg/kg, po administered post overnight fasting measured upto 24 hrs by LC-MS/MS analysis; format: ADME, organism-based; parameters: route oral, dose 10 mg/kg, time <=24; settings: rat, in vivo; how it was run: as §1
[6] = Clearance in male Wistar Han rats at 2 mg/kg, iv administered post overnight fasting measured upto 24 hrs by LC-MS/MS analysis; format: ADME, organism-based; settings: rat, in vivo; how it was run: as §1
Huh-7 [7] = assay: Inhibition of NS5A in Hepatitis C virus subtype 4a infected in human HuH7 cells assessed as reduction in viral replication by luciferase reporter gene assay; format: cell-based
How it was run: (§2)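 Transient replicon assay with GT1a-H77, GT1b-Con1 or chimeric replicons, electroporated into a Huh7-derived cell line. Percent inhibition of replication, read as a drop in luciferase signal, was calculated at each concentration to give EC90. Values are means of at least two experiments.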

Huh-7 [8] = assay: Inhibition of NS5A in Hepatitis C virus subtype 1b infected in human HuH7 cells assessed as reduction in viral replication by luciferase reporter gene assay; format: cell-based; how it was run: as §2
Huh-7 [9] = assay: Inhibition of NS5A in Hepatitis C virus subtype 2b infected in human HuH7 cells assessed as reduction in viral replication by luciferase reporter gene assay; format: cell-based; how it was run: as §2
Huh-7 [10] = assay: Inhibition of NS5A in Hepatitis C virus subtype 1a infected in human HuH7 cells assessed as reduction in viral replication by luciferase reporter gene assay; format: cell-based; how it was run: as §2
[11] = tested on: Nonstructural protein 5A (Hepatitis C virus), Q5L478 [UNDEFINED MUTATION]; assay: Inhibition of NS5A L31V mutant in Hepatitis C virus subtype 1a infected in human HuH7 cells assessed as reduction in viral replication by luciferase reporter gene assay; format: cell-based; settings: Huh-7
How it was run: (§3)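 NS5A resistance variants engineered into GT1a-H77 or GT1b-Con1 replicons. Each variant replicon is transfected transiently by electroporation into a Huh7-derived cell line. Percent inhibition is taken from the drop in luciferase signal at each compound concentration, and EC90 is calculated from these. Values are means of at least two experiments.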

Huh-7 [12] = assay: Inhibition of NS5A in Hepatitis C virus subtype 3a infected in human HuH7 cells assessed as reduction in viral replication by luciferase reporter gene assay; format: cell-based; how it was run: as §2
[13] = tested on: T1, Nonstructural protein 5A (Hepatitis C virus), Q5L478 [Y93H]; assay: Inhibition of NS5A Y93H mutant in Hepatitis C virus subtype 1a infected in human HuH7 cells assessed as reduction in viral replication by luciferase reporter gene assay; format: cell-based; settings: Huh-7; how it was run: as §3
T1 sequence (whole entry): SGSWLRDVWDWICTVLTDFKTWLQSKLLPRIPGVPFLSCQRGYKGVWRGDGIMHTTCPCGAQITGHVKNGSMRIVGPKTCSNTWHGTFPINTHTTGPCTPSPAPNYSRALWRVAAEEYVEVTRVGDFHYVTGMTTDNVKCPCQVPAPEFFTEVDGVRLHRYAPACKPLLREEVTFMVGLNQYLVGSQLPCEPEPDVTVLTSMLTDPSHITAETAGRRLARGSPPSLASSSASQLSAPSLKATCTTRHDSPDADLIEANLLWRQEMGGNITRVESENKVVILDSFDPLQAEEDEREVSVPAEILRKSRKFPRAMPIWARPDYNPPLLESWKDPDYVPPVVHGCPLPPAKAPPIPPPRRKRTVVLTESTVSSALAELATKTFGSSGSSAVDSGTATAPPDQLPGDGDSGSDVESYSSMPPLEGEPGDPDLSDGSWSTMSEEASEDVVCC

Huh-7 [14] = assay: Inhibition of NS5A in Hepatitis C virus subtype 2a infected in human HuH7 cells assessed as reduction in viral replication by luciferase reporter gene assay; format: cell-based; how it was run: as §2
[15] = Selectivity ratio of EC90 for inhibition of NS5A in Hepatitis C virus subtype 1b infected in human HuH7 cells assessed as reduction in viral to EC90 for inhibition of NS5A in Hepatitis C virus subtype 1a; format: cell-based
How it was run: (§4)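 Fold shift calculated against the GT1a EC90, using EC90 values from the luciferase replicon assay in Huh7-derived cells.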

[16] = Selectivity ratio of EC90 for inhibition of NS5A in Hepatitis C virus subtype 2b infected in human HuH7 cells assessed as reduction in viral to EC90 for inhibition of NS5A in Hepatitis C virus subtype 1a; format: cell-based
[17] = Selectivity ratio of EC90 for inhibition of NS5A L31V mutant in Hepatitis C virus subtype 1a infected in human HuH7 cells assessed as reduction in viral to EC90 for inhibition of NS5A in Hepatitis C virus subtype 1a; format: cell-based
How it was run: (§5)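 Fold shift is calculated against the GT1a EC90. The variant EC90 comes from a transient replicon assay: the NS5A variant is introduced into a GT1a-H77 or GT1b-Con1 replicon and electroporated into Huh7-derived cells. The read-out is reduced luciferase signal. EC90s are means of at least two experiments.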

[18] = Selectivity ratio of EC90 for inhibition of NS5A in Hepatitis C virus subtype 3a infected in human HuH7 cells assessed as reduction in viral to EC90 for inhibition of NS5A in Hepatitis C virus subtype 1a; format: cell-based
[19] = Selectivity ratio of EC90 for inhibition of NS5A in Hepatitis C virus subtype 4a infected in human HuH7 cells assessed as reduction in viral to EC90 for inhibition of NS5A in Hepatitis C virus subtype 1a; format: cell-based; how it was run: as §4
[20] = Selectivity ratio of EC90 for inhibition of NS5A Y93H mutant in Hepatitis C virus subtype 1a infected in human HuH7 cells assessed as reduction in viral to EC90 for inhibition of NS5A in Hepatitis C virus subtype 1a; format: cell-based; how it was run: as §5

| SMILES | bioavailability [1] [%] | concentration at 24 h [2] [nM] | half-life [3] [h] | AUC at 24 h [4] [µM·h] | Cmax [5] [nM] | clearance [6] [mL/min/kg] | EC90 (Huh-7 [7]) [nM] | EC90 (Huh-7 [8]) [nM] | EC90 (Huh-7 [9]) [nM] | EC90 (Huh-7 [10]) [nM] | EC90 [11] [nM] | EC90 (Huh-7 [12]) [nM] | EC90 [13] [nM] | EC90 (Huh-7 [14]) [nM] | Selectivity ratio [15] | Selectivity ratio [16] | Selectivity ratio [17] | Selectivity ratio [18] | Selectivity ratio [19] | Selectivity ratio [20] |
| --- | --- | --- | --- | --- | --- | --- | --- | --- | --- | --- | --- | --- | --- | --- | --- | --- | --- | --- | --- | --- |
| COC(=O)N[C@H](C(=O)N1CCC[C@H]1c1ncc(-c2cc(F)c3c(c2)OC(c2ccc4c(c2)OCCC4)n2c-3cc3cc(-c4cnc([C@@H]5CCCN5C(=O)[C@@H](NC(=O)OC)C(C)C)[nH]4)ccc32)[nH]1)C(C)C.O=C(O)C(F)(F)F.O=C(O)C(F)(F)F (stereo not given in full) | 5 | 17 | 5.8 | 1.35 | 86 | 8 | – | – | – | – | – | – | – | – | – | – | – | – | – | – |
| COC(=O)N[C@H](C(=O)N1CCC[C@H]1c1ncc(-c2ccc3c(c2)OC(c2ccc(-c4ccccc4)cc2)n2c-3cc3cc(-c4cnc([C@@H]5CCCN5C(=O)[C@@H](NC(=O)OC)C(C)C)[nH]4)ccc32)[nH]1)C(C)C (mixture of isomers) | – | – | – | – | – | – | < 0.02 | < 0.02 | 2.6 | < 0.02 | < 2 | < 0.2 | 4.6 | < 0.2 | – | – | – | – | – | – |
| COC(=O)N[C@H](C(=O)N1CCC[C@H]1c1ncc(-c2cc(F)c3c(c2)OC(c2ccc4c(c2)OCC[C@H]4C)n2c-3cc3cc(-c4cnc([C@@H]5CCCN5C(=O)[C@@H](NC(=O)OC)C(C)C)[nH]4)ccc32)[nH]1)C(C)C (stereo not given in full) | – | – | – | – | – | – | 0.003 | 0.002 | 0.2 | 0.004 | 0.007 | 0.006 | 0.2 | – | 1 | 50 | 2 | 2 | 1 | 50 |
| COC(=O)N[C@H](C(=O)N1CCC[C@H]1c1ncc(-c2cc(F)c3c(c2)OC(c2ccc4c(c2)OCC[C@@H]4C)n2c-3cc3cc(-c4cnc([C@@H]5CCCN5C(=O)[C@@H](NC(=O)OC)C(C)C)[nH]4)ccc32)[nH]1)C(C)C (stereo not given in full) | – | – | – | – | – | – | 0.003 | 0.002 | 0.2 | 0.004 | 0.01 | 0.01 | 0.2 | – | 1 | 50 | 3 | 3 | 1 | 50 |
